Common to all, as to format: functional
For experiment [1], the system named is Mus musculus. The experiment in a line: Antinociceptive activity in ip dosed Swiss albino mouse assessed as latency time by hot plate method. Put shortly: (§1)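 Swiss albino mice (20–25 g) were housed 7 days at 30 ± 1 °C before testing, in groups of six. Compounds were given ip at 9.5–12.58 mg/kg as a 0.2% Tween suspension. Mice were placed on a 55 ± 0.5 °C hot plate before dosing and at 15, 30, 60 and 120 min after dosing, with a 15 s cut-off. Significance was assessed by Student's t test.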
(In hot-plate and tail-flick tests a longer latency is read as antinociception.)

Experiment [2] has as its system Mus musculus. The experiment is described as follows: Antinociceptive activity in ip dosed Swiss albino mouse assessed as latency time after 15 mins by hot plate method. In a few lines: as §1
Experiment [3] deals with Mus musculus. The experiment is described as follows: Antinociceptive activity in ip dosed Swiss albino mouse assessed as latency time after 30 mins by hot plate method. Put shortly:
as §1

Experiment [4] has as its system Mus musculus. The experiment is described as follows: Antinociceptive activity in ip dosed Swiss albino mouse assessed as latency time after 60 mins by hot plate method. Put shortly: as §1
Experiment [5] has as its system Mus musculus. The experiment is described as follows: Antinociceptive activity in ip dosed Swiss albino mouse assessed as latency time after 120 mins by hot plate method. Put shortly: as §1
Experiment [6] deals with Mus musculus. The experiment in a line: Antinociceptive activity in ip dosed Swiss albino mouse assessed as latency time by tail flick method. In a few lines: (§2)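 Swiss albino mice (20–25 g) received compounds ip at 9.5–12.58 mg/kg in 0.2% Tween suspension. Tail-flick latency to radiant heat was measured, with stimulus intensity set to give a 3–4 s baseline. Readings were taken just before injection and at 15, 30, 60 and 120 min after. Significance was assessed by Student's t test.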

In experiment [7] the test system is Mus musculus. The experiment is described as follows: Antinociceptive activity in ip dosed Swiss albino mouse assessed as latency time after 15 mins by tail flick method. In a few lines:
as §2

The subject of experiment [8] is Mus musculus. The experiment is described as follows: Antinociceptive activity in ip dosed Swiss albino mouse assessed as latency time after 30 mins by tail flick method. Put shortly: as §2
In experiment [9] the test system is Mus musculus. The experiment in a line: Antinociceptive activity in ip dosed Swiss albino mouse assessed as latency time after 60 mins by tail flick method. In a few lines: as §2
The subject of experiment [10] is Mus musculus. The experiment in a line: Antinociceptive activity in ip dosed Swiss albino mouse assessed as latency time after 120 mins by tail flick method. In a few lines: as §2
Experiment [11] deals with Rattus norvegicus. The experiment is described as follows: Antiinflammatory activity assessed as reduction of carrageenan-induced paw volume in intraperitoneally dosed Wistar rat after 3 hrs. Further details: scale not given: the % may be the effect or the level left. Put shortly: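 Wistar rats of either sex (120–150 g) were dosed ip with compounds at 9.5–12.58 mg/kg in 0.2% Tween suspension. After 1 h, 0.05 ml of 1.0% w/v carrageenan in 0.9% NaCl was injected into the left hind paw. Paw volume was measured by mercury-displacement plethysmometry before injection and at 1, 2 and 3 h. Percent inhibition of the 3 h swelling was calculated.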

Experiment [12] concerns Rattus norvegicus. The experiment in a line: Antiinflammatory activity assessed as reduction of carrageenan-induced paw volume in Wistar rat at 10 mg/kg, ip after 3 hrs. Particulars: route intraperitoneal. On the technique in general: In the carrageenan paw model, swelling and tenderness develop within hours.

From ChEMBL document CHEMBL1144541, “Antinociceptive and antiinflammatory activities and QSAR studies on 2-substituted-4,5-diphenyl-1H-imidazoles” (2007) come the findings set out here.

Turning to `O=[N+]([O-])c1ccccc1-c1nc(-c2ccccc2)c(-c2ccccc2)[nH]1`, the Activity stood at 4.5 s with Mus musculus [1]; 4.52 s with Mus musculus [2]; 4.62 s in the experiment with Mus musculus [3]; 4.67 s in the experiment with Mus musculus [4]; 4.71 s in the experiment with Mus musculus [5]; 4.09 s with Mus musculus [6]. Besides, the Activity in the experiment on Mus musculus [7] came to 4.1 s; with Mus musculus [8] it was 4.38 s; in the experiment on Mus musculus [9], 4.38 s; with Mus musculus [10], 4.39 s; in the experiment with Rattus norvegicus [11], 30.24%.

The inhibition in vivo is the percentage by which the read-out fell short of the control. On to `C(=C\c1nc(-c2ccccc2)c(-c2ccccc2)[nH]1)/c1ccccc1`, for which the Activity is 4.67 s in the experiment with Mus musculus [1]; 5.17 s in the experiment with Mus musculus [2]; 5.58 s with Mus musculus [3]; 5.94 s with Mus musculus [4]; 6.12 s with Mus musculus [5]; 4.16 s in the experiment on Mus musculus [6]. The Activity in the experiment on Mus musculus [7] is 4.28 s; in the experiment with Mus musculus [9] it was 4.68 s; in the experiment on Mus musculus [10], 4.75 s; in the experiment with Rattus norvegicus [11], 55.82%. Moreover, the inhibition in vivo at 10 mg/kg in the experiment on Rattus norvegicus [12] amounted to 55.8%.

In the case of `O=[N+]([O-])c1cccc(-c2nc(-c3ccccc3)c(-c3ccccc3)[nH]2)c1`, the Activity stood at 4.55 s with Mus musculus [1]; 4.56 s in the experiment on Mus musculus [2]; 4.6 s in the experiment with Mus musculus [3]; 4.62 s with Mus musculus [4]; 5.62 s with Mus musculus [5]; 4.09 s in the experiment on Mus musculus [6]. Further, the Activity with Mus musculus [7] is on record as 4.09 s; in the experiment with Mus musculus [8], 4.36 s; in the experiment on Mus musculus [9], 5.74 s; with Mus musculus [10], 5.82 s; in the experiment on Rattus norvegicus [11], 4.66%.

With `COc1ccccc1-c1nc(-c2ccccc2)c(-c2ccccc2)[nH]1`, the Activity is given as 4.9 s with Mus musculus [1]; 4.94 s with Mus musculus [2]; 6.89 s in the experiment with Mus musculus [3]; 8.65 s with Mus musculus [4]; 9.25 s in the experiment on Mus musculus [5]; 4.21 s in the experiment with Mus musculus [6]. Moreover, the Activity in the experiment with Mus musculus [7] is reported as 4.21 s; with Mus musculus [8], 5.98 s; with Mus musculus [9] it was 7.64 s; in the experiment on Mus musculus [10] it was 9.23 s; with Rattus norvegicus [11], 65.12%.

As for `Clc1cccc(-c2nc(-c3ccccc3)c(-c3ccccc3)[nH]2)c1`, the Activity in the experiment on Mus musculus [1] came to 4.68 s; with Mus musculus [2], 5.14 s; in the experiment on Mus musculus [3], 6.18 s; in the experiment on Mus musculus [4], 7.78 s; with Mus musculus [5], 8.91 s; in the experiment with Mus musculus [6], 4.12 s. The Activity in the experiment with Mus musculus [7] was found to be 4.12 s; in the experiment with Mus musculus [8] it was 4.98 s; in the experiment with Mus musculus [9], 6.89 s; in the experiment with Mus musculus [10], 8.18 s; in the experiment on Rattus norvegicus [11] it was 55.82%.

For the molecule `Oc1ccccc1-c1nc(-c2ccccc2)c(-c2ccccc2)[nH]1`, the Activity in the experiment with Mus musculus [1] is 4.89 s; with Mus musculus [2], 4.93 s; with Mus musculus [3], 6.32 s; with Mus musculus [4], 8.59 s; in the experiment with Mus musculus [5] it was 9.16 s; in the experiment with Mus musculus [6] it was 4.2 s. Moreover, the Activity in the experiment with Mus musculus [7] is on record as 4.18 s; in the experiment with Mus musculus [8], 5.82 s; in the experiment with Mus musculus [9], 7.53 s; in the experiment with Mus musculus [10], 9.12 s; with Rattus norvegicus [11] it was 60.47%.

On to `COc1ccc(-c2nc(-c3ccccc3)c(-c3ccccc3)[nH]2)cc1`, for which the Activity in the experiment on Mus musculus [1] came to 4.87 s; with Mus musculus [2], 5.02 s; in the experiment with Mus musculus [3], 7.89 s; in the experiment on Mus musculus [4] it was 9.67 s; with Mus musculus [5] it was 10.87 s; in the experiment with Mus musculus [6] it was 4.58 s. For the same molecule, the Activity is 4.98 s with Mus musculus [7]; 7.45 s in the experiment with Mus musculus [8]; 9.17 s in the experiment with Mus musculus [9]; 10.83 s in the experiment on Mus musculus [10]; 86.05% with Rattus norvegicus [11]. For the same molecule, in the experiment with Rattus norvegicus [12], the inhibition in vivo at 10 mg/kg turned out to be 86%.

As to `Clc1ccccc1-c1nc(-c2ccccc2)c(-c2ccccc2)[nH]1`, the Activity was 4.67 s with Mus musculus [1]; 4.62 s in the experiment with Mus musculus [2]; 6.25 s in the experiment on Mus musculus [3]; 8.2 s in the experiment on Mus musculus [4]; 9.01 s with Mus musculus [5]; 4.2 s in the experiment with Mus musculus [6]. The Activity in the experiment with Mus musculus [7] stood at 4.14 s; in the experiment with Mus musculus [8] it was 5.78 s; with Mus musculus [9], 7.27 s; in the experiment with Mus musculus [10], 8.85 s; in the experiment on Rattus norvegicus [11], 62.8%.

With `Cc1ccccc1-c1nc(-c2ccccc2)c(-c2ccccc2)[nH]1`, the Activity in the experiment on Mus musculus [1] stood at 4.5 s; in the experiment with Mus musculus [2], 4.55 s; in the experiment on Mus musculus [3] it was 4.67 s; with Mus musculus [4], 4.79 s; with Mus musculus [5], 5.79 s; in the experiment on Mus musculus [6], 4.11 s. Further, the Activity was 4.12 s in the experiment with Mus musculus [7]; 4.52 s in the experiment on Mus musculus [8]; 4.98 s with Mus musculus [9]; 5.52 s in the experiment on Mus musculus [10]; 18.61% with Rattus norvegicus [11].

For `COc1ccc2c(c1)c(CC(=O)O)c(C)n2C(=O)c1ccc(Cl)cc1` [INDOMETHACIN], the inhibition in vivo at 10 mg/kg with Rattus norvegicus [12] stood at 95.3%.
